The text below walks through data of paper PMC3355519 (Journal of Medicinal Chemistry, 2012).

Assay [1] concerns the target HIV-1 PRI47V (Human immunodeficiency virus type 1 group M subtype B, UniProt P04585, C555A/C583A/I535V/L521I/L551I/Q495K). The experiment in a line: HIV-1 protease inhibition, fluorogenic p2/NC substrate, I47V mutant. The class given is biochemical. In short, it runs like this: (§1)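 Recombinant HIV-1 protease (HXB2) carried stabilising substitutions Q7K, L33I, L63I, C67A and C95A, plus the point mutation introduced by site-directed mutagenesis. It was expressed in E. coli BL21(DE3) and purified from inclusion bodies. Enzyme (12-45 nM final) was preincubated 5 min at 37 °C with test compound or DMSO in 0.1 M MES pH 5.6, 0.4 M NaCl, 1 mM EDTA, 5% glycerol. Abz-Thr-Ile-Nle-p-nitro-Phe-Gln-Arg-NH2 started the reaction, read 5 min at ex 340/em 420 nm. Ki = (IC50 − [E]/2)/(1 + [S]/Km).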

Assay [2] concerns the target HIV-1 PRV82A (Human immunodeficiency virus type 1 group M subtype B, UniProt P04585, C555A/C583A/L521I/L551I/Q495K/V570A). The experiment in a line: HIV-1 protease inhibition, fluorogenic p2/NC substrate, V82A mutant. The class given is biochemical. Conditions: PRV82A vs PRWT. In short, it runs like this:
as §1

In assay [3] the test system is HIV-1LAI. Conditions: against HIV-1LAI; cited from earlier work.
The test system of assay [4] is HIV-1 protease D30N/N88D double mutant. Conditions: cited from earlier work.

`COc1ccc(S(=O)(=O)N(C[C@H]2CCC(=O)N2)C[C@@H](O)[C@H](Cc2ccccc2)NC(=O)O[C@@H]2C[C@@H]3CCO[C@@H]3C2)cc1` [Compound 1]: the Ki in assay [1] (Ki, PRI47V, pH 5.6, 37 °C) was found to be 0.4 nM. Also, the “change in the inhibition constant vs wild-type” value in assay [1] (PRI47V vs PRWT) and in assay [2] was “less than 2 fold” each time. Further, in assay [3], the “selectivity index (CC50/EC50)” value is on record as > 3,600.
`Cc1c(O)cccc1C(=O)N[C@@H](CSc1ccccc1)[C@H](O)CN1C[C@H]2CCCC[C@H]2C[C@H]1C(=O)NC(C)(C)C` [NFV, nelfinavir]: the “increase of Ki value compared to wild-type” value in assay [4] was 260 fold.
